CHOP inh – blocks CHOP induction under ER stress. CHO-K1 CHOP-promoter luciferase, tunicamycin-induced, 15-18 h. inhibition, % at 10 µM. 220,000 tested, 3.8% active. AID 2732;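 active = compounds that reduced the stress-induced luciferase reporter signal by more than about 70% of percent inhibition, limit read from the data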
VLA-4 inh – inhibition in a human VLA-4 binding assay. VLA-4 expressing cells, ligand binding flow cytometry. inhibition, % (about 7 µM as worked out from the volumes in the protocol). 330,000 tested, 0.2% active. AID 2557; in the data active = inhibition above about 50%
CHOP UPR activ – apoptotic UPR (CHOP) activation; CHO-CHOP luciferase reporter, luminescence; percent of tunicamycin response over DMSO baseline; activation, % at 10 µM; 330,000 tested, 0.34% active;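 active = at 10 µM dose, activation of 40% or more, normalized to positive control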
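Evaluation: % reporter activation, DMSO baseline versus tunicamycin full activation; System: CHO-CHOP luciferase reporter cell line; Input: 500 cells/well; Incubation: 6 h compound treatment, 37 °C; Measured by: Steady-Glo luciferase luminescence; Dosing: one dose, 10 µM in 0.5% DMSO; Buffer or medium: F12 medium, 10% FBS; Benchmarks: positive tunicamycin 10 µg/mL, negative DMSO alone.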
XBP1 UPR activ – activators of adaptive arm of unfolded protein response (XBP1); CHO-XBP1 luciferase reporter, IRE1-XBP1 UPR activation, luminescence; percent of tunicamycin response, DMSO as zero; activation, % at 20 µM; 330,000 tested, 0.33% active; AID 463104;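 active = versus positive control, 20 µM dose yields 30% or more activation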
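assay system = CHO-XBP1 luciferase reporter cells | amount = 1000 cells/well | buffer or medium = F12 plus 10% FBS | compound dosing = single point, 20 µM final compound, 1% DMSO | incubation = 16-18 h cell attachment at 37 °C, then 6 h compound exposure | detection = Steady-Glo luminescence read | controls = tunicamycin 10 µg/mL and vehicle-only wells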
Beta2AR agonist – human beta-2 adrenergic receptor agonism by FAP; P07550; Am2.2-beta2AR cells, FAP receptor internalization, flow cytometry; response, % (no concentration beside the values); 340,000 tested, 0.43% active; AID 504454;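 active = response above a set limit, near 3 SD of response in nonfluorescent compounds, cut at about 42% in these data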
Target sequence (P07550 whole entry, looked up): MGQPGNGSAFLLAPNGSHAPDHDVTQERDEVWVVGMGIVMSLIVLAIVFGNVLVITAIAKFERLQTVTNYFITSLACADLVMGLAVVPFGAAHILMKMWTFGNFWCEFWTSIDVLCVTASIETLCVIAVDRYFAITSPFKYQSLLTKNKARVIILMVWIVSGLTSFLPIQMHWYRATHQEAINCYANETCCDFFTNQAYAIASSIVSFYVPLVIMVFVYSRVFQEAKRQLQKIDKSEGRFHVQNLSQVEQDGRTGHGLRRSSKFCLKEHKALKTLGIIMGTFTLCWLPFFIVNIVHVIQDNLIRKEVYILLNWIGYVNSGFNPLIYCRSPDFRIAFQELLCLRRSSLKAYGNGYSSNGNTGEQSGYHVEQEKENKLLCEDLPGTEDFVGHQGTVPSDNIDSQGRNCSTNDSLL
XBP1 UPR conf – adaptive UPR (XBP1) activation, confirmed | activation, % at 20 µM | 1,000 tested, 63% active | CHO-XBP1 IRE1-XBP1 luciferase reporter, luminescence | shares compounds with XBP1 UPR activ;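 active = reporter signal at least 30% of the positive control's activation in two or more of four replicate wells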
A number is an active result. The full list was thinned out, with hits kept by preference.

For CCCCn1c(=O)[nH]c(=O)c2c1nc(CN(C)Cc1cccc(OC)c1OC)n2CCC the results were VLA-4 inh inactive and Beta2AR agonist inactive.
CCOc1ccccc1NC(=O)C(=O)NCCC1=CCCCC1 was read as CHOP inh inactive, VLA-4 inh inactive, CHOP UPR activ inactive, XBP1 UPR activ inactive and Beta2AR agonist inactive.
Screening C=C(C)[C@@H]1CCC2(C(=O)O)CC[C@]3(C)[C@H](CC[C@@H]4[C@@]5(C)CCC(=O)C(C)(C)[C@@H]5CC[C@]43C)[C@@H]12 (stereo partly drawn) returned CHOP inh inactive, VLA-4 inh inactive, CHOP UPR activ inactive, XBP1 UPR activ inactive and Beta2AR agonist inactive.
For Cc1cccc(OCC(=O)NCC(=O)N/N=C/c2cc(Br)ccc2OCc2ccccc2)c1 the results were CHOP inh inactive, VLA-4 inh inactive, CHOP UPR activ inactive, XBP1 UPR activ inactive and Beta2AR agonist inactive.
COC1=NC(=C(c2ccccc2)c2ccccc2)OC1=O was read as Beta2AR agonist inactive.
Screening Cn1c(C(C#N)C(=O)c2ccco2)nc2ccccc21 (stereo not drawn) returned CHOP inh inactive, VLA-4 inh inactive, CHOP UPR activ inactive, XBP1 UPR activ inactive and Beta2AR agonist inactive.
CCOC(=O)c1sc(-c2ccccc2)cc1NC(=O)Nc1ccc([N+](=O)[O-])cc1 was read as CHOP inh 91, VLA-4 inh inactive, CHOP UPR activ inactive, XBP1 UPR activ 199, Beta2AR agonist inactive and XBP1 UPR conf 163.
For NS(=O)(=O)c1ccc(NC(=O)COC(=O)c2cn(-c3ccccc3)nc2-c2ccc(F)cc2)cc1 the results were CHOP inh 78.1, VLA-4 inh inactive, CHOP UPR activ inactive, XBP1 UPR activ 68.4, Beta2AR agonist inactive and XBP1 UPR conf 89.0.
Screening O=C(CN1C(=O)NC(c2ccccc2)(c2ccccc2)C1=O)NCc1ccc(F)cc1 returned VLA-4 inh inactive, CHOP UPR activ inactive, XBP1 UPR activ inactive and Beta2AR agonist inactive.
CCn1c(SCC(=O)Nc2cc(C)on2)nnc1-c1ccc(OC)cc1 was read as CHOP inh inactive, VLA-4 inh inactive, CHOP UPR activ inactive, XBP1 UPR activ inactive and Beta2AR agonist inactive.
`COc1ccc2oc(-c3ccc(C)c(NC(=O)c4ccc(N5CCOCC5)c([N+](=O)[O-])c4)c3)nc2c1` gave CHOP inh inactive, VLA-4 inh inactive, CHOP UPR activ inactive, XBP1 UPR activ 119, Beta2AR agonist inactive and XBP1 UPR conf 140.
For O=C(N/N=C/c1ccccc1O)NC12CC3CC(CC(C3)C1)C2 the results were VLA-4 inh inactive, CHOP UPR activ inactive, XBP1 UPR activ inactive and Beta2AR agonist inactive.
`Cc1ccc(NC(=O)Cn2c(O)c(N=NC(=O)c3cc([N+](=O)[O-])ccc3O)c3ccccc32)cc1` gave CHOP inh inactive, VLA-4 inh inactive, CHOP UPR activ inactive and XBP1 UPR activ inactive.
For COC(=O)C1=C(C)N(Cc2ccccc2)C(=NCc2cccc(Cl)c2)N[C@H]1c1cccc(F)c1 the results were VLA-4 inh inactive, CHOP UPR activ inactive, XBP1 UPR activ 45.1, Beta2AR agonist 48.3 and XBP1 UPR conf inactive.
Screening COc1ccc(CCn2c(=S)[nH]c3cc(C(=O)NCc4ccco4)ccc3c2=O)cc1OC returned CHOP inh 96, VLA-4 inh inactive, CHOP UPR activ inactive, XBP1 UPR activ 62, Beta2AR agonist inactive and XBP1 UPR conf 66.
`COc1cc(/C=C/C(=O)OCC(=O)N(CC(C)C)c2c(N)n(Cc3ccccc3)c(=O)[nH]c2=O)ccc1O` gave Beta2AR agonist inactive.
Screening COc1ccc(-c2cc(C#N)nc(Cl)n2)cc1 returned CHOP inh inactive, VLA-4 inh inactive, CHOP UPR activ inactive, XBP1 UPR activ 30.2, Beta2AR agonist inactive and XBP1 UPR conf inactive.
COc1ccc(Nc2ncnc3sc(C)cc23)c(OC)c1 was read as VLA-4 inh inactive, CHOP UPR activ inactive, XBP1 UPR activ 30, Beta2AR agonist inactive and XBP1 UPR conf inactive.
O=c1cc2oc3cc(O)c(O)cc3c(-c3ccccc3[N+](=O)[O-])c-2cc1O was read as VLA-4 inh inactive, CHOP UPR activ inactive, XBP1 UPR activ 34, Beta2AR agonist inactive and XBP1 UPR conf 35.
`Cc1ccc(CC(=O)NNC(=O)c2ccncc2)cc1C` gave VLA-4 inh inactive, CHOP UPR activ inactive, XBP1 UPR activ inactive and Beta2AR agonist inactive.
CC1(C)Cc2nc3oc4c(=O)n(CC(=O)Nc5cccc(Cl)c5)cnc4c3cc2CO1 was read as CHOP inh inactive, VLA-4 inh inactive, CHOP UPR activ inactive, XBP1 UPR activ 59.0, Beta2AR agonist inactive and XBP1 UPR conf inactive.
For Cc1nc2cccc(C)n2c(=O)c1Cl the results were CHOP inh inactive, VLA-4 inh inactive, CHOP UPR activ inactive, XBP1 UPR activ 38, Beta2AR agonist inactive and XBP1 UPR conf inactive.
Cc1cc(C)c(NC(=O)CSc2nc(COc3ccccc3)nc3ccccc23)c(C)c1 was read as CHOP inh 91.2, VLA-4 inh inactive, CHOP UPR activ inactive, XBP1 UPR activ 52.7, Beta2AR agonist inactive and XBP1 UPR conf 46.5.
For COC(=O)COc1ccc(S(=O)(=O)NCCC2=CCCCC2)cc1Cl the results were CHOP inh inactive, VLA-4 inh inactive, CHOP UPR activ inactive, XBP1 UPR activ inactive and Beta2AR agonist inactive.
COc1cc(/C=N/NC(N)=O)c(Br)cc1OCC(=O)Nc1ccccc1C was read as CHOP inh inactive, VLA-4 inh inactive, CHOP UPR activ inactive, XBP1 UPR activ 109, Beta2AR agonist inactive and XBP1 UPR conf 72.
For CCOc1ccc(C(=O)Nc2cc(-c3nc4ccccc4[nH]3)ccc2Cl)cc1[N+](=O)[O-] the results were CHOP inh 79, VLA-4 inh inactive, CHOP UPR activ inactive, XBP1 UPR activ 35, Beta2AR agonist inactive and XBP1 UPR conf 535.
O=C(COC(=O)c1ccccc1O)Nc1cc([N+](=O)[O-])ccc1Cl was read as CHOP inh inactive, VLA-4 inh inactive, CHOP UPR activ inactive, XBP1 UPR activ inactive and Beta2AR agonist inactive.
`CCc1nnc(NC(=O)c2ccc(S(=O)(=O)N3CCCC3)cc2)s1` gave VLA-4 inh inactive, CHOP UPR activ inactive, XBP1 UPR activ inactive and Beta2AR agonist inactive.
Screening COc1ccc(NC(=O)C2CCCN(S(=O)(=O)c3ccc4c(c3)CCCN4C(C)=O)C2)cc1Cl (stereo not drawn) returned VLA-4 inh inactive, CHOP UPR activ inactive, XBP1 UPR activ inactive and Beta2AR agonist inactive.
CC(C)[C@@H]1NC(=O)[C@H](CCCCN)NC(=O)[C@@H](Cc2c[nH]c3ccccc23)NC(=O)[C@H](Cc2ccc(O)cc2)NC(=O)[C@H](C)N(C)C(=O)[C@H](Cc2ccccc2)NC1=O was read as CHOP inh inactive.

Bioassay records as filed in PubChem BioAssay.
